# From PubChem BioAssay
# Shown are actives, neighbours in structure and some others; about 3.8% of the full set was active somewhere.
# hERG rescue: hERG rescue from dofetilide block, primary screen, cell-based, CHO-hERG, FluxOR thallium flux, dofetilide IC70. Voltage-gated inwardly rectifying potassium channel KCNH2 (Homo sapiens), Q12809. dofetilide IC70 present. activation (rescue from dofetilide block), less the hit threshold, % at 10 µM. 310,000 tested, 0.51% active;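 active = activation above the mean of controls blocked by dofetilide plus 5 SD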;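 also: thallium influx through hERG after potassium depolarization seen as dye fluorescence rise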
# KCNQ1 act: potentiators or activators of KCNQ1 channel, primary screen, cell-based, thallium flux, high-throughput. B-score at 10 µM. AID 2648, 2010. 310,000 tested, 0.35% active. Potassium voltage-gated channel subfamily KQT member 1 (Homo sapiens), P51787. CHO-K1 KCNQ1, thallium flux FluxOR fluorescence; active compounds read high;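 active = fluorescence ratio B-score, a plate-corrected score, at least three library SD, with initial intensity B-score within 5 SD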
#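 Material: CHO-K1 cells stably expressing KCNQ1. Medium: assay buffer for compound exposure, DMSO matched across wells. Reagent: K+/Tl+ depolarizing stimulus. Compound dosing: single-concentration screen. Times: 37 °C overnight plating, 90-min dark dye load, 20-min compound pretreatment. Technique: FluxOR Tl+ flux fluorescence.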
# KCNQ1 inh: inhibitors of human KCNQ1 channel, primary screen, cell-based, thallium flux, high-throughput; Potassium voltage-gated channel subfamily KQT member 1 (Homo sapiens), P51787; CHO-K1 KCNQ1, FluxOR thallium flux fluorescence; active compounds read high; B-score at 10 µM; 310,000 tested, 1.3% active; AID 2642, 2010;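 active = compounds whose thallium flux B-score, printed positive for inhibition, exceeds three library SD while starting fluorescence stays within three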;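 also: channel opened by potassium depolarization with thallium stimulus after 20 min compound exposure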
# Kir21 inh: inhibitors of mouse Kir2.1 inward-rectifier potassium channel; Inward rectifier potassium channel 2 (Mus musculus), P35561; HEK293-Kir2.1, FluxOR thallium flux fluorescence; active compounds read low; B-score at 10 µM; 310,000 tested, 0.85% active;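 active = fluorescence ratio B-score at or below minus 3 SD of library scores, with starting-brightness B-score within 2 SD, cut at about -4.2 in these data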;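 also: channel flux triggered by added potassium and thallium sulfate stimulus; B-score of peak minus minimum fluorescence over baseline after thallium stimulus; more negative B-score means stronger Kir2.1 block with less thallium influx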
# Target sequence (P35561 whole entry, looked up): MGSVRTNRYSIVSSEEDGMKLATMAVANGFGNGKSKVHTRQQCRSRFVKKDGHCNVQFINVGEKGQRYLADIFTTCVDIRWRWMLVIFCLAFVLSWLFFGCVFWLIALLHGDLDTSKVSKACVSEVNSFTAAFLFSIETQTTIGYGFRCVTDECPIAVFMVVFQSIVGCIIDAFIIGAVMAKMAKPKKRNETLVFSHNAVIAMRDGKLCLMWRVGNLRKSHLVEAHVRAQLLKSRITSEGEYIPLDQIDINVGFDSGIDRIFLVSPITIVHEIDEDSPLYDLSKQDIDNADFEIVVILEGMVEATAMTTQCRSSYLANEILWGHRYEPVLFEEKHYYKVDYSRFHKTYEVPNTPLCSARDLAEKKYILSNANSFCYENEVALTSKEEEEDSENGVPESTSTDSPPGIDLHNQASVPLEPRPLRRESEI
# KCNK3 inh: human KCNK3 channel inhibitors, primary screen, CHO cells, FluxOR thallium flux, B-score; FluxOR fluorescence; active compounds read low; B-score at 10 µM; 340,000 tested, 0.84% active;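 active = B-score under library mean minus 4 SD, starting fluorescence ratio at most library mean plus 5 SD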;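 also: more negative B-score means stronger inhibition of thallium flux through KCNK3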
# KCNK9 block: KCNK9 potassium channel inhibitors, primary screen, HEK293 cells, thallium flux; B-score at 10 µM; AID 488922, 2010; 310,000 tested, 1.2% active; FluxOR thallium flux fluorescence; active compounds read low; Potassium channel subfamily K member 9 (Homo sapiens), Q9NPC2;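 active = ratio B-score over 3 SD below the library mean, with starting fluorescence within 5 SD of its mean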;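 also: negative B-score means less thallium flux so channel inhibition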
# * = called active by the depositor; i = inactive; . = no result given.
SMILES,hERG rescue,KCNQ1 act,KCNQ1 inh,Kir21 inh,KCNK3 inh,KCNK9 block
CC(=O)NC(CC(=O)NCCCn1ccc2ccccc21)c1ccccc1 (stereo not given),-10,i,i,2.6,i,i
Cc1nn(C)cc1C(C(=O)NC1CCCCC1)N(Cc1ccccc1Cl)C(=O)c1cnccn1 (stereo not given),-12,i,i,-0.05,i,i
O=C(NC(=S)N1CCc2ccccc21)c1ccccc1Cl,31*,24*,i,-0.57,i,i
Cn1cnc([N+](=O)[O-])c1N=C(N)N,-7,i,i,1.4,i,i
CN1C(=O)C2(OCC(C)([N+](=O)[O-])CO2)c2ccccc21 (stereo not given),8.6*,i,i,1.5,i,i
CC(=O)N1Cc2ccccc2C(C)CC12CCCCC2 (stereo not given),-6,i,i,-7.3*,i,i
CCOC(=O)c1oc2ccccc2c1NC(=O)c1ccc2c(c1)OCO2,-11,i,i,-2.4,i,i
COC(=O)c1cc(=O)n(Cc2ccc(OC)c(OC)c2)c(=Nc2ccc(F)cc2)s1,-9,i,6*,0.47,i,i
CC(=O)c1ccc(OCc2cccc(C(F)(F)F)c2)cc1O,0,i,i,0.09,i,i
CC(C)CCN(N=O)[C@@H](Cc1ccccc1)CN(N=O)[C@@H](Cc1ccccc1)CN(C)N=O,-16,i,i,0.72,i,i
C=CCN(CC=C)C(=S)NC(=O)c1ccc(-c2ccccc2)cc1,0,15*,i,0.8,i,i
CCOC(=O)CSc1nc(N)c(C#N)c(-c2cccs2)c1C#N,-2,i,i,1.4,i,i
CCC(C)NC(=O)c1cc(Cl)c(NC(=O)C2=C(C)OCCS2)cc1OC (stereo not given),-4,44*,i,0.1,i,i
Cc1cc(C)nc(SCc2ccc(C(=O)N/N=C/c3ccco3)cc2)n1,-8,i,i,-4.3*,i,i
[N-]=[N+]=NC[C@H](Cc1ccccc1)N1CC[C@@H](OCc2ccccc2)CCC1=O,-10,i,i,-1.8,i,i
CCOc1ccc(NC(=O)CN(C)C(=O)c2cn(-c3ccc(F)cc3)nc2-c2cccc(OC)c2)cc1OCC,-12,i,7*,2.2,i,i
Cc1ccc(N(C)S(=O)(=O)c2ccc(-c3cc(C)no3)s2)cc1,-6,i,i,-1.1,i,i
Cc1cc(C(=O)CCC(=O)N(C)CC(=O)Nc2ccccc2Br)c(C)s1,-9,i,i,-0.95,i,i
Cc1ccc(-c2csc3nc[nH]c(=S)c23)cc1,53*,26*,i,1.6,i,i
COc1ccc(C(=O)NC(=S)N(Cc2ccccc2)Cc2ccccc2)cc1,33*,85*,i,0.17,i,i
Cc1cc(Sc2ncnc(N)c2[N+](=O)[O-])ncn1,-24,i,6*,-1.2,i,i
COc1ccc(NC(=O)CN(C)C(=O)c2cc(-c3ccc(Cl)cc3)nc3ccccc23)cc1,-30,i,7*,1.4,i,i
O=C1CC2(CCN(C(=O)C3CC(=O)N(c4ccc(F)cc4)C3)CC2)Oc2ccccc21 (stereo not given),-11,i,i,-0.6,i,i
COc1ccc(/C=C/c2cc(=O)c3cc(Cl)ccc3o2)cc1,4.6*,i,i,0.04,i,i
CCCCC1CCc2[nH]nc(C(=O)O)c2C1 (stereo not given),.,.,.,.,i,.
O=C(N/N=C/c1ccc2cccc(OCc3ccccc3)c2n1)c1ccc(Br)cc1,11*,i,i,2.8,i,i
COc1ccc(CCN2CCC(Nc3nc4ccccc4n3Cc3ccc(F)cc3)CC2)cc1,.,i,i,-6.8*,i,i
Cc1ccc(S(=O)(=O)Nc2cc3c4c(c2)CC(=O)N4CCC3)cc1,-9,i,i,-0.54,i,i
